What was measured:
HT-29 [1] = assay: Cytotoxicity against human HT-29 cells assessed as cell growth inhibition after 72 hrs by MTT assay; assay type: functional, cell-based; conditions: HT-29, 72 h
Outline: (§1)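 Cancer lines grown in MEM with 10% FBS. About 4 × 10³ cells/well were seeded in MEM and incubated 24 h at 37 °C, 5% CO₂. Compounds were then added at final concentrations and exposure ran 72 h. MTT was added for 4 h at 37 °C and formazan dissolved in DMSO. Absorbance was read at 492 nm against a 630 nm reference. IC50 is the average of three determinations.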

NCI-H460 = assay: Cytotoxicity against human H460 cells assessed as cell growth inhibition after 72 hrs by MTT assay; assay type: functional, cell-based; conditions: NCI-H460, 72 h; outline: as §1
MDA-MB-231 = assay: Cytotoxicity against human MDA-MB-231 cells assessed as cell growth inhibition after 72 hrs by MTT assay; assay type: functional, cell-based; conditions: MDA-MB-231, 72 h; outline: as §1
WI-38 [2] = assay: Cytotoxicity against human WI38 cells assessed as cell growth inhibition after 72 hrs by MTT assay; assay type: cell-based; conditions: WI-38, 72 h
Outline: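 WI-38 normal human fetal lung fibroblasts were seeded at about 4 × 10³ cells/well and held 24 h at 37 °C, 5% CO₂, then exposed to compounds for 72 h. MTT was given for 4 h at 37 °C and formazan dissolved in DMSO. A492 was read with a 630 nm reference, and IC50 was averaged from three runs.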

SMMC-7721 = assay: Cytotoxicity against human SMMC7721 cells assessed as cell growth inhibition after 72 hrs by MTT assay; assay type: functional, cell-based; conditions: SMMC-7721, 72 h; outline: as §1
HT-29 [3] = assay: Selectivity index, ratio of IC50 for human WI38 cells to IC50 for human HT-29 cells; assay type: functional
Outline: (§2)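 The index is the IC50 in WI-38 normal fibroblasts divided by the IC50 in the cancer line (H460 or HT-29). Each IC50 comes from a 72 h MTT growth-inhibition assay averaged over three determinations.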

WI-38 [4] = assay: Selectivity index, ratio of IC50 for human WI38 cells to IC50 for human H460 cells; assay type: functional; outline: as §2

Row | SMILES | IC50 (HT-29 [1]) [nM] | IC50 (NCI-H460) [nM] | IC50 (MDA-MB-231) [µM] | IC50 (WI-38 [2]) [µM] | IC50 (SMMC-7721) [µM] | Ratio IC50 (HT-29 [3]) | Ratio IC50 (WI-38 [4])
1 | CN(C)CCN1C(=O)/C(=C/c2ccc(O)cc2)SC1=S | 59700 | 46100 | 84.2 | – | – | – | –
2 | Cc1ccc2c(c1)/C(=c1/sc(=Cc3ccc4c(c3)OCO4)c(=O)n1CCN(C)C)C(=O)N2 | 1030 | 4030 | 8.1 | – | – | – | –
3 | CN(C)CCn1c(=O)c(=Cc2ccc3c(c2)OCO3)s/c1=C1\C(=O)Nc2cc(F)ccc21 | 1360 | 2810 | 2.42 | – | – | – | –
4 | CN(C)CCn1c(=O)c(=Cc2ccc(O)cc2)s/c1=C1\C(=O)Nc2ccccc21 (mixture of isomers) | 1390 | 980 | 4.28 | – | – | – | –
5 | Cc1ccc2c(c1)/C(=c1/sc(=Cc3ccc(O)cc3)c(=O)n1CCN(C)C)C(=O)N2 (mixture of isomers) | 2290 | 1770 | 1.32 | – | – | – | –
6 | COc1cc(C=c2s/c(=C3\C(=O)Nc4ccc(F)cc43)n(CCN(C)C)c2=O)cc(OC)c1OC (mixture of isomers) | 2530 | 1700 | 1.9 | 8.1 | 6.06 | – | –
7 | CCN(CC)CCCn1c(=O)c(=Cc2ccc3c(c2)OCO3)s/c1=C1\C(=O)Nc2ccccc21 (mixture of isomers) | 910 | 1020 | 1.12 | 3.93 | 3.41 | – | –
8 | CCN(CC)CCCn1c(=O)c(=Cc2ccc3c(c2)OCO3)s/c1=C1\C(=O)Nc2ccc(C)cc21 (mixture of isomers) | 2110 | 1860 | 3.1 | – | – | – | –
9 | CCN(CC)CCCn1c(=O)c(=Cc2ccc3c(c2)OCO3)s/c1=C1\C(=O)Nc2ccc(F)cc21 (mixture of isomers) | 25 | 75 | 0.77 | 6.98 | 1.95 | 279 | 93
10 | CCN(CC)CCCn1c(=O)c(=Cc2ccc3c(c2)OCO3)s/c1=C1\C(=O)Nc2cc(F)ccc21 (mixture of isomers) | 190 | 1910 | 4.13 | 8.3 | 4.02 | – | –
11 | CCN(CC)CCCn1c(=O)c(=Cc2ccc3c(c2)OCO3)s/c1=C1\C(=O)Nc2ccc(Cl)cc21 (mixture of isomers) | 437 | 1000 | 3.13 | 3.32 | 3.12 | – | –
12 | CCN(CC)CCCn1c(=O)c(=Cc2ccc(F)c(F)c2)s/c1=C1\C(=O)Nc2ccc(F)cc21 (mixture of isomers) | 640 | 1300 | 1.22 | 4.3 | 3.07 | – | –
13 | CCN(CC)CCCn1c(=O)c(=Cc2ccc(F)c(F)c2)s/c1=C1\C(=O)Nc2cc(F)ccc21 (mixture of isomers) | 28 | 1120 | 2.9 | 4.45 | 5.33 | – | –
14 | CCN(CC)CCCn1c(=O)c(=Cc2ccc(F)cc2F)s/c1=C1\C(=O)Nc2ccccc21 (mixture of isomers) | > 200000 | 5470 | > 200 | – | – | – | –
15 | CCN(CC)CCCn1c(=O)c(=Cc2ccc(F)cc2F)s/c1=C1\C(=O)Nc2cc(F)ccc21 (mixture of isomers) | 1520 | 2330 | 2.1 | – | – | – | –
16 | CCN(CC)CCCn1c(=O)c(=Cc2ccc(F)cc2F)s/c1=C1\C(=O)Nc2ccc(Cl)cc21 (mixture of isomers) | > 200000 | 6100 | > 200 | – | – | – | –
17 | CCN(CC)CCCn1c(=O)c(=Cc2cc(OC)c(OC)c(OC)c2)s/c1=C1\C(=O)Nc2ccccc21 (mixture of isomers) | 1970 | 1670 | 2.39 | – | – | – | –
18 | CCN(CC)CCCn1c(=O)c(=Cc2cc(OC)c(OC)c(OC)c2)s/c1=C1\C(=O)Nc2ccc(C)cc21 (mixture of isomers) | > 200000 | 2670 | > 200 | – | – | – | –
19 | CCN(CC)CCCn1c(=O)c(=Cc2cc(OC)c(OC)c(OC)c2)s/c1=C1\C(=O)Nc2ccc(F)cc21 (mixture of isomers) | > 200000 | 780 | > 200 | 2.02 | 2.21 | – | –
20 | CN(C)CCn1c(=O)c(=Cc2ccc(O)cc2)s/c1=C1\C(=O)Nc2ccc(F)cc21 (mixture of isomers) | 1480 | 1270 | 4.2 | – | – | – | –

Row | SMILES | IC50 (HT-29 [1]) [nM] | IC50 (NCI-H460) [nM] | IC50 (MDA-MB-231) [µM] | IC50 (WI-38 [2]) [µM] | IC50 (SMMC-7721) [µM] | Ratio IC50 (HT-29 [3]) | Ratio IC50 (WI-38 [4])
21 | CN(C)CCn1c(=O)c(=Cc2ccc(O)cc2)s/c1=C1\C(=O)Nc2cc(F)ccc21 (mixture of isomers) | 2270 | 1430 | 3.45 | – | – | – | –
22 | CN(C)CCn1c(=O)c(=Cc2ccc(O)cc2)s/c1=C1\C(=O)Nc2ccc(Cl)cc21 (mixture of isomers) | 2460 | 2030 | 3.25 | – | – | – | –
23 | CN(C)CCn1c(=O)c(=Cc2ccc(O)cc2)s/c1=C1\C(=O)Nc2ccc(Br)cc21 (mixture of isomers) | 1920 | 1110 | 2.52 | – | – | – | –
24 | COc1ccc(C=c2s/c(=C3\C(=O)Nc4cc(F)ccc43)n(CCN(C)C)c2=O)cc1 (mixture of isomers) | 2300 | 2200 | 2.09 | – | – | – | –
25 | CN(C)CCn1c(=O)c(=Cc2ccc(F)c(F)c2)s/c1=C1\C(=O)Nc2ccc(F)cc21 (mixture of isomers) | 3090 | 44700 | 9.48 | – | – | – | –
26 | CN(C)CCn1c(=O)c(=Cc2ccc(F)c(F)c2)s/c1=C1\C(=O)Nc2cc(F)ccc21 (mixture of isomers) | 12100 | 6400 | 25 | – | – | – | –
27 | Cc1ccc2c(c1)/C(=c1/sc(=Cc3ccc(F)c(F)c3)c(=O)n1CCN(C)C)C(=O)N2 (mixture of isomers) | 7430 | 59700 | > 200 | – | – | – | –
28 | CN(C)CCn1c(=O)c(=Cc2ccc(F)cc2F)s/c1=C1\C(=O)Nc2cc(F)ccc21 (mixture of isomers) | 6460 | 3200 | 8.44 | – | – | – | –
29 | COc1ccc(C=c2s/c(=C3\C(=O)Nc4ccc(Cl)cc43)n(CCN(C)C)c2=O)c(OC)c1 (mixture of isomers) | 1530 | 10600 | 3.83 | – | – | – | –
30 | COc1ccc(C=c2s/c(=C3\C(=O)Nc4cc(F)ccc43)n(CCN(C)C)c2=O)c(OC)c1 (mixture of isomers) | 868 | 20500 | 4.83 | 3.01 | 6.81 | – | –
31 | COc1ccc(OC)c(C=c2s/c(=C3\C(=O)Nc4cc(F)ccc43)n(CCN(C)C)c2=O)c1 (mixture of isomers) | 4450 | 7150 | 14.5 | – | – | – | –
32 | COc1ccc(OC)c(C=c2s/c(=C3\C(=O)Nc4ccccc43)n(CCN(C)C)c2=O)c1 (mixture of isomers) | 96000 | 63700 | 21 | – | – | – | –
33 | CN(C)CCn1c(=O)c(=Cc2ccc3c(c2)OCO3)s/c1=C1\C(=O)Nc2ccccc21 (mixture of isomers) | 700 | 820 | 3.23 | 1.77 | 2.74 | – | –
34 | CCN(CC)CCCn1c(=O)c(=Cc2cc(OC)c(OC)c(OC)c2)s/c1=C1\C(=O)Nc2cc(F)ccc21 (mixture of isomers) | > 200000 | 1410 | > 200 | – | – | – | –
35 | CCN(CC)CCCn1c(=O)c(=Cc2cc(OC)c(OC)c(OC)c2)s/c1=C1\C(=O)Nc2ccc(Cl)cc21 (mixture of isomers) | > 200000 | 2990 | > 200 | – | – | – | –
36 | CCN(CC)CCCn1c(=O)c(=Cc2ccc(O)cc2)s/c1=C1\C(=O)Nc2ccc(C)cc21 (mixture of isomers) | 770 | 260 | 1.81 | 5.75 | 5.09 | – | –
37 | CCN(CC)CCCn1c(=O)c(=Cc2ccccc2O)s/c1=C1\C(=O)Nc2ccccc21 (mixture of isomers) | > 200000 | > 200000 | > 200 | – | – | – | –
38 | CCN(CC)CCCn1c(=O)c(=Cc2ccccc2O)s/c1=C1\C(=O)Nc2ccc(C)cc21 (mixture of isomers) | 8070 | 11300 | 15.9 | – | – | – | –
39 | CCN(CC)CCCn1c(=O)c(=Cc2ccccc2O)s/c1=C1\C(=O)Nc2ccc(Br)cc21 (mixture of isomers) | 18100 | 51700 | 19.9 | – | – | – | –
40 | CCN(CC)CCNC(=O)c1c(C)[nH]c(/C=C2\C(=O)Nc3ccc(F)cc32)c1C [SUNITINIB] | 1300 | 2700 | 3.7 | 8.56 | 6.47 | – | –

Reference: ChEMBL document CHEMBL1806409, “Design, synthesis and biological evaluation of novel 4-thiazolidinones containing indolin-2-one moiety as potential antitumor agent” (Eur J Med Chem, 2011)
